# From ChEMBL document CHEMBL5120908, “Diterpenoid Constituents of Psiadia punctulata and Evaluation of Their Antimicrobial Activity” (2022)
# Activity calls are given as the source filed them. The calls are words filed in the database; no cut-off is given here.
# Columns and labels:
# [1] = system: Streptococcus mutans; assay: Antibacterial activity against Streptococcus mutans ATCC 25175 assessed as inhibition of efflux pump by measuring […] in accumulation of ethidium bromide at 0.6 ug/ml and measured after 60 mins by fluorescence assay; format: functional, organism-based; conditions: dose 0.6 µg/ml
# In short: (§1)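 EtBr accumulation in S. mutans grown overnight in BHI at 37 °C. Cells were washed twice and resuspended in PBS at OD600 0.6 with 0.4% glucose and 2 μg/mL EtBr (final). Psiadin was tested at 25 and 50 μg/mL, chlorhexidine at 0.6 μg/mL, and psiadin combined with chlorhexidine. DMSO and MeOH (0.5% each) served as negative controls. Fluorescence (ex 525/em 605 nm) was read every 60 s for 60 min at 37 °C.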
# [2] = system: Staphylococcus aureus; assay: Antibacterial activity against Staphylococcus aureus ATCC 23235 incubated for 48 hrs by checkerboard assay; format: functional
# In short: (§2)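 Checkerboard: psiadin at 0, 25, 50, 100, 200 μg/mL crossed with chlorhexidine at 5, 2.5, 1.25, 0.6, 0.3, 0 μg/mL. Broth microdilution MIC was read as the lowest concentration with no visible growth (A600). L. plantarum grew in MRS and T. denticola in BHI, both anaerobic at 37 °C. S. aureus and S. mutans grew in aerobic BHI at 37 °C. FIC index calculated from combination versus single-agent MICs.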
# [3] = system: Streptococcus mutans; assay: Antibacterial activity against Streptococcus mutans ATCC 25175 incubated for 48 hrs by checkerboard assay; format: functional; in short: as §2
# [4] = system: Lactiplantibacillus plantarum; assay: Antibacterial activity against Lactobacillus plantarum ATCC 8014 incubated for 48 hrs by checkerboard assay; format: functional; in short: as §2
# [5] = system: Treponema denticola; assay: Antibacterial activity against Treponema denticola ATCC 35405 incubated for 48 hrs by checkerboard assay; format: functional; in short: as §2
# [6] = system: Staphylococcus aureus; assay: Antibacterial activity against Staphylococcus aureus ATCC 23235 incubated for 48 hrs by spectrophotometric analysis; format: functional
# [7] = system: Streptococcus mutans; assay: Antibacterial activity against Streptococcus mutans ATCC 25175 incubated for 48 hrs by spectrophotometric analysis; format: functional
# [8] = system: Treponema denticola; assay: Antibacterial activity against Treponema denticola ATCC 35405 incubated for 48 hrs by spectrophotometric analysis; format: functional
# In short: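 Broth microdilution MIC: fractions tested at 20–200 μg/mL and pure compounds at 10–200 μg/mL, each with 0.5 × 10^5 CFU/mL inoculum. S. aureus and S. mutans grew aerobically in BHI at 37 °C for 24 h. T. denticola grew anaerobically in BHI at 37 °C for 48 h. Read by A600. MIC is the lowest concentration inhibiting visible growth. Blank and DMSO vehicle controls were included; triplicate.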
# [9] = system: Staphylococcus aureus; assay: Potentiation of antimicrobial activity against Staphylococcus aureus ATCC 23235 assessed as chlorhexidine MIC at 25 ug/ml incubated for 48 hrs by checkerboard assay; format: functional; conditions: dose 25 µg/ml; in short: as §2
# [10] = system: Streptococcus mutans; assay: Potentiation of antimicrobial activity against Streptococcus mutans ATCC 25175 assessed as chlorhexidine MIC at 25 ug/ml incubated for 48 hrs by checkerboard assay; format: functional; conditions: dose 25 µg/ml; in short: as §2
# [11] = system: Lactiplantibacillus plantarum; assay: Potentiation of antimicrobial activity against Lactobacillus plantarum ATCC 8014 assessed as chlorhexidine MIC at 25 ug/ml incubated for 48 hrs by checkerboard assay; format: functional; conditions: dose 25 µg/ml; in short: as §2
# [12] = system: Treponema denticola; assay: Potentiation of antimicrobial activity against Treponema denticola ATCC 35405 assessed as chlorhexidine MIC at 25 ug/ml incubated for 48 hrs by checkerboard assay; format: functional; conditions: dose 25 µg/ml; in short: as §2
# [13] = system: Staphylococcus aureus; assay: Potentiation of antimicrobial activity against Staphylococcus aureus ATCC 23235 assessed as chlorhexidine MIC at 50 ug/ml incubated for 48 hrs by checkerboard assay; format: functional; conditions: dose 50 µg/ml; in short: as §2
# [14] = system: Streptococcus mutans; assay: Potentiation of antimicrobial activity against Streptococcus mutans ATCC 25175 assessed as chlorhexidine MIC at 50 ug/ml incubated for 48 hrs by checkerboard assay; format: functional; conditions: dose 50 µg/ml; in short: as §2
# [15] = system: Lactiplantibacillus plantarum; assay: Potentiation of antimicrobial activity against Lactobacillus plantarum ATCC 8014 assessed as chlorhexidine MIC at 50 ug/ml incubated for 48 hrs by checkerboard assay; format: functional; conditions: dose 50 µg/ml; in short: as §2
# [16] = system: Treponema denticola; assay: Potentiation of antimicrobial activity against Treponema denticola ATCC 35405 assessed as chlorhexidine MIC at 50 ug/ml incubated for 48 hrs by checkerboard assay; format: functional; conditions: dose 50 µg/ml; in short: as §2
# [17] = system: Staphylococcus aureus; assay: Potentiation of antimicrobial activity against Staphylococcus aureus ATCC 23235 assessed as chlorhexidine MIC at 100 ug/ml incubated for 48 hrs by checkerboard assay; format: functional; conditions: dose 100 µg/ml; in short: as §2
# [18] = system: Streptococcus mutans; assay: Potentiation of antimicrobial activity against Streptococcus mutans ATCC 25175 assessed as chlorhexidine MIC at 100 ug/ml incubated for 48 hrs by checkerboard assay; format: functional; conditions: dose 100 µg/ml; in short: as §2
# [19] = system: Lactiplantibacillus plantarum; assay: Potentiation of antimicrobial activity against Lactobacillus plantarum ATCC 8014 assessed as chlorhexidine MIC at 100 ug/ml incubated for 48 hrs by checkerboard assay; format: functional; conditions: dose 100 µg/ml; in short: as §2
# [20] = system: Treponema denticola; assay: Potentiation of antimicrobial activity against Treponema denticola ATCC 35405 assessed as chlorhexidine MIC at 100 ug/ml incubated for 48 hrs by checkerboard assay; format: functional; conditions: dose 100 µg/ml; in short: as §2
# [21] = system: Staphylococcus aureus; assay: Potentiation of antimicrobial activity against Staphylococcus aureus ATCC 23235 assessed as chlorhexidine MIC at 200 ug/ml incubated for 48 hrs by checkerboard assay; format: functional; conditions: dose 200 µg/ml; in short: as §2
# [22] = system: Streptococcus mutans; assay: Potentiation of antimicrobial activity against Streptococcus mutans ATCC 25175 assessed as chlorhexidine MIC at 200 ug/ml incubated for 48 hrs by checkerboard assay; format: functional; conditions: dose 200 µg/ml; in short: as §2
# [23] = system: Lactiplantibacillus plantarum; assay: Potentiation of antimicrobial activity against Lactobacillus plantarum ATCC 8014 assessed as chlorhexidine MIC at 200 ug/ml incubated for 48 hrs by checkerboard assay; format: functional; conditions: dose 200 µg/ml; in short: as §2
# [24] = system: Treponema denticola; assay: Potentiation of antimicrobial activity against Treponema denticola ATCC 35405 assessed as chlorhexidine MIC at 200 ug/ml incubated for 48 hrs by checkerboard assay; format: functional; conditions: dose 200 µg/ml; in short: as §2
# [25] = system: Staphylococcus aureus; assay: Synergistic antimicrobial activity against Staphylococcus aureus ATCC 23235 assessed as fractional inhibitory concentration at 50 ug/ml incubated for 48 hrs in presence of chlorhexidine by checkerboard assay; format: functional; conditions: dose 50 µg/ml; in short: as §2
# [26] = system: Staphylococcus aureus; assay: Synergistic antimicrobial activity against Staphylococcus aureus ATCC 23235 assessed as fractional inhibitory concentration at 25 ug/ml incubated for 48 hrs in presence of chlorhexidine by checkerboard assay; format: functional; conditions: dose 25 µg/ml; in short: as §2
# [27] = system: Streptococcus mutans; assay: Antibacterial activity against Streptococcus mutans ATCC 25175 assessed as inhibition of efflux pump by measuring increase in accumulation of ethidium bromide at 25 to 50 ug/ml and measured after 60 mins by fluorescence assay; format: functional, organism-based; conditions: dose 25-50 µg/ml, DDE = dose-dependent effect; in short: as §1
# [28] = system: Streptococcus mutans; assay: Antibacterial activity against Streptococcus mutans ATCC 25175 assessed as inhibition of efflux pump by measuring increase in accumulation of ethidium bromide at 50 ug/ml and measured after 60 mins in presence of chlorhexidine by fluorescence assay; format: functional, organism-based; conditions: dose 50.0 µg/ml; in short: as §1
# [29] = system: Streptococcus mutans; assay: Synergistic antimicrobial activity against Streptococcus mutans ATCC 25175 assessed as fractional inhibitory concentration incubated for 48 hrs in presence of chlorhexidine by checkerboard assay; format: functional; conditions: time 24 hrs; in the assay text read “24 hrs” for “48 hrs”; in short: as §2
# [30] = system: Streptococcus mutans; assay: Antibiofilm activity against Streptococcus mutans ATCC 25175 at 50 to 100 ug/ml measured after 24 hrs by crystal violet staining method; conditions: dose 50-100 µg/ml
smiles,measurement,setting,value
N=C(NCCCCCCNC(=N)NC(=N)Nc1ccc(Cl)cc1)NC(=N)Nc1ccc(Cl)cc1 [CHLORHEXIDINE],Activity,[1],Active
same,MIC,[2],2.5 µg/mL
same,MIC,[3],1.25 µg/mL
same,MIC,[4],10 µg/mL
same,MIC,[5],2.2 µg/mL
C=C1C[C@]23CC[C@@H]4C(CO)(CO)CC(=O)C[C@@]4(C)[C@@H]2CC[C@H]1C3,MIC,[6],125 µg/mL
same,MIC,[7],140 µg/mL
same,MIC,[8],100 µg/mL
same,MIC,[9],1.25 µg/mL
same,MIC,[10],1.25 µg/mL
same,MIC,[11],10 µg/mL
same,MIC,[12],2.5 µg/mL
same,MIC,[13],1.25 µg/mL
same,MIC,[14],0.6 µg/mL
same,MIC,[15],10 µg/mL
same,MIC,[16],2.5 µg/mL
same,MIC,[17],0.6 µg/mL
same,MIC,[18],0.6 µg/mL
same,MIC,[19],10 µg/mL
same,MIC,[20],2.5 µg/mL
same,MIC,[21],0.3 µg/mL
same,MIC,[22],0.3 µg/mL
same,MIC,[23],2.5 µg/mL
same,MIC,[24],1.25 µg/mL
same,FIC,[25],0.9
same,FIC,[26],0.7
same,Activity,[27],Dde
same,Activity,[28],Active
same,FIC,[29],0.85
same,Activity,[30],Active
COc1c(OC)c(O)c2c(=O)cc(-c3ccc(O)cc3)oc2c1OC [XANTHOMICROL],MIC,[6],> 250 µg/mL
same,MIC,[7],180 µg/mL
same,MIC,[8],200 µg/mL
